What was measured:
Type in all cases: functional, cell-based
A549 = assay: Cytotoxicity against human A549 cells after 48 hrs by MTS assay; conditions: A549, 48 h
Method in brief: (§1)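 Cells grown in RPMI 1640 with 10% FBS and penicillin/streptomycin at 37 °C under 5% CO2. Adherent lines were seeded at 1 × 10^4 cells/well and left to attach for 12 h. Compounds in DMSO were tested at 0.064, 0.32, 1.6, 8 and 40 μM, in triplicate, for 48 h, with cisplatin as positive control. MTS was then added and formazan dissolved in 20% SDS (12 h, room temperature). OD read at 490 nm; IC50 by Reed and Muench method.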

MCF7 = assay: Cytotoxicity against human MCF7 cells after 48 hrs by MTS assay; conditions: MCF7, 48 h; method in brief: as §1
SW480 = assay: Cytotoxicity against human SW480 cells after 48 hrs by MTS assay; conditions: SW480, 48 h; method in brief: as §1
[1] = Cytotoxicity against human HL60 cells after 48 hrs by MTS assay; conditions: HL-60, 48 h; method in brief: as §1
SMMC-7721 = assay: Cytotoxicity against human SMMC7721 cells after 48 hrs by MTS assay; conditions: SMMC-7721, 48 h; method in brief: as §1
[2] = Cytotoxicity against human BEAS2B cells after 48 hrs by MTS assay; conditions: BEAS-2B

Row | Structure (SMILES) | IC50 (A549) [µM] | IC50 (MCF7) [µM] | IC50 (SW480) [µM] | IC50 [1] [µM] | IC50 (SMMC-7721) [µM] | IC50 [2] [µM]
1 | CO[C@@H]1C=C([C@@H]2C[C@H]3O[C@@]34[C@@]2(C)C[C@H](O)[C@@H]2[C@@]3(C)C=CC(=O)C(C)(C)C3=C(O)C(=O)[C@]24C)[C@@H](OC)O1 | 3.7 | 4.2 | 3.5 | 3.6 | 2.4 | 5
2 | CC1(C)C(=O)C=C[C@@]2(C)C1=C(O)C(=O)[C@]1(C)[C@@H]2[C@@H](O)C[C@@]2(C)[C@H](C3=CC(=O)O[C@@H]3O)C[C@H]3O[C@]321 | 2.6 | 3.9 | 2.4 | 3.1 | 2.2 | 9.4
